Reference: ChEMBL document CHEMBL3244155, “Inhibitory analogues of the luteinizing hormone-releasing hormone having D-aromatic residues in positions 2 and 6 and variation in position 3” (1978)
Active and inactive are the calls of the source. The calls are words filed in the database; no cut-off is given here. Non-standard residues stand in square brackets, D forms with d. Residues, ends and D or L forms follow the SMILES beside them. pGlu = O=C1CC[C@@H](C(=O)O)N1

Assays:
[1] = biological target: T1, Gonadotropin-releasing hormone receptor (Rattus norvegicus) (UniProt P30969); test: Antagonist activity at LH-RH receptor in Sprague-Dawley rat pituitary gland assessed as change in LHRH-stimulated FSH release at 100 ug/ml preincubated for 4 hrs followed by LH-RH addition at 5th and 6th hr 5 mins post compound addition and measured for 6 hrs by RIA
T1 sequence (whole entry): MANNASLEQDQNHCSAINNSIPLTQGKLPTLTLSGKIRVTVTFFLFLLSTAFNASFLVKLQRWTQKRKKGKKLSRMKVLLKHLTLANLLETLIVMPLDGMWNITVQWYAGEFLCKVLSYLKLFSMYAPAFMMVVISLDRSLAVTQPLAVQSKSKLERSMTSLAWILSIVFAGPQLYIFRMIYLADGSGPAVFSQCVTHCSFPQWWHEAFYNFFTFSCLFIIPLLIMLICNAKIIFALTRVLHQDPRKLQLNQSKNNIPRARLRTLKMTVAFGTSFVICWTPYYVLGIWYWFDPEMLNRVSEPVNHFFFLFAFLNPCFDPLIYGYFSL
Outline: (§1)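 Pituitaries from 20-day-old female Sprague-Dawley rats, two per 1 mL lactated Ringer's, shaken 6 h at 37 °C with medium changed each hour. Analogue added at hours 3–6. LH-RH 0.6 ng/mL medium added 5 min after peptide at hours 5 and 6. LH and FSH measured by RIA against rat standards. Change in ng/mL with SEM and p values.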

[2] = biological target: T1, Gonadotropin-releasing hormone receptor (Rattus norvegicus); test: Antagonist activity at LH-RH receptor in Sprague-Dawley rat pituitary gland assessed as change in LHRH-stimulated LH release at 1 ug/ml preincubated for 4 hrs followed by LH-RH addition at 5th and 6th hr 5 mins post compound addition and measured for 6 hrs by RIA; outline: as §1
[3] = biological target: T1, Gonadotropin-releasing hormone receptor (Rattus norvegicus); test: Agonist activity at LH-RH receptor in Sprague-Dawley rat pituitary gland assessed as change in LH release at 100 ug/ml measured for 6 hrs by RIA
Outline: (§2)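 Two pituitaries from 20-day-old female Sprague-Dawley rats incubated 6 h at 37 °C in 1 mL lactated Ringer's with shaking. Medium removed hourly and replaced. Analogue alone added at hours 3–6. LH and FSH measured by RIA, expressed as ng/mL of medium against LH-LER-1240-2 and NIAMDD rat FSH RP-1 standards. Change reported with SEM.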

[4] = biological target: T1, Gonadotropin-releasing hormone receptor (Rattus norvegicus); test: Antagonist activity at LH-RH receptor in Sprague-Dawley rat pituitary gland assessed as change in LHRH-stimulated LH release at 100 ug/ml preincubated for 4 hrs followed by LH-RH addition at 5th and 6th hr 5 mins post compound addition and measured for 6 hrs by RIA; outline: as §1
[5] = biological target: T1, Gonadotropin-releasing hormone receptor (Rattus norvegicus); test: Antagonist activity at LH-RH receptor in Sprague-Dawley rat pituitary gland assessed as change in LHRH-stimulated FSH release at 1 ug/ml preincubated for 4 hrs followed by LH-RH addition at 5th and 6th hr 5 mins post compound addition and measured for 6 hrs by RIA; outline: as §1
[6] = biological target: T1, Gonadotropin-releasing hormone receptor (Rattus norvegicus); test: Antagonist activity at LH-RH receptor in Sprague-Dawley rat pituitary gland assessed as change in LHRH-stimulated FSH release at 0.1 ug/ml preincubated for 4 hrs followed by LH-RH addition at 5th and 6th hr 5 mins post compound addition and measured for 6 hrs by RIA; outline: as §1
[7] = biological target: T1, Gonadotropin-releasing hormone receptor (Rattus norvegicus); test: Antagonist activity at LH-RH receptor in Sprague-Dawley rat pituitary gland assessed as change in LHRH-stimulated LH release at 0.1 ug/ml preincubated for 4 hrs followed by LH-RH addition at 5th and 6th hr 5 mins post compound addition and measured for 6 hrs by RIA; outline: as §1
Rattus norvegicus [8] = test: Antiovulatory activity in rat assessed as inhibition of ovulation at 750 ug, sc relative to vehicle-treated control; format: functional
Outline: (§3)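 Rats with 4-day cycles given one sc injection of analogue in corn oil on proestrus, between 12 and 12:30 p.m. Controls received 0.3 mL corn oil. Ova shed were counted on estrus. Percent of rats with ovulation inhibited was recorded, with ova per ovulating rat ± SEM.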

[9] = biological target: T1, Gonadotropin-releasing hormone receptor (Rattus norvegicus); test: Agonist activity at LH-RH receptor in Sprague-Dawley rat pituitary gland assessed as change in FSH release at 100 ug/ml measured for 6 hrs by RIA; outline: as §2
Rattus norvegicus [10] = test: Antiovulatory activity in rat assessed as inhibition of ovulation at 375 ug, sc relative to vehicle-treated control; format: functional; outline: as §3
[11] = biological target: T1, Gonadotropin-releasing hormone receptor (Rattus norvegicus); test: Antagonist activity at LH-RH receptor in Sprague-Dawley rat pituitary gland assessed as change in LHRH-stimulated FSH release at 10 ug/ml preincubated for 4 hrs followed by LH-RH addition at 5th and 6th hr 5 mins post compound addition and measured for 6 hrs by RIA; outline: as §1
[12] = biological target: T1, Gonadotropin-releasing hormone receptor (Rattus norvegicus); test: Antagonist activity at LH-RH receptor in Sprague-Dawley rat pituitary gland assessed as change in LHRH-stimulated LH release at 10 ug/ml preincubated for 4 hrs followed by LH-RH addition at 5th and 6th hr 5 mins post compound addition and measured for 6 hrs by RIA; outline: as §1
Rattus norvegicus [13] = test: Antiovulatory activity in rat assessed as inhibition of ovulation at 1500 ug, sc relative to vehicle-treated control; format: functional; outline: as §3

With `CC(C)C[C@H](NC(=O)[C@@H](Cc1c[nH]c2ccccc12)NC(=O)[C@H](Cc1ccc(O)cc1)NC(=O)[C@H](CO)NC(=O)[C@@H](Cc1ccccc1)NC(=O)[C@@H](Cc1ccccc1)NC(=O)[C@@H]1CCC(=O)N1)C(=O)N[C@@H](CCCNC(=N)N)C(=O)N1CCC[C@H]1C(=O)NCC(N)=O` the Activity [1] was -814 ng/mL, the Activity [2] was 39 ng/mL and the Activity [3] was “inactive”. The Activity [4] was 10 ng/mL, the Activity [5] was 70 ng/mL and the Activity [6] was 2120 ng/mL. For the same compound, the Activity [7] was 97 ng/mL, the “inhibition (INH)” value (Rattus norvegicus [8]) was 40% and the Activity [9] was “inactive”.

`CC(C)C[C@H](NC(=O)[C@@H](Cc1ccccc1)NC(=O)[C@H](Cc1ccc(O)cc1)NC(=O)[C@H](CO)NC(=O)[C@@H]1CCCN1C(=O)[C@@H](Cc1ccccc1)NC(=O)[C@@H]1CCC(=O)N1)C(=O)N[C@@H](CCCNC(=N)N)C(=O)N1CCC[C@H]1C(=O)NCC(N)=O` ([pGlu][dF]PSY[dF]LRPG-NH2) was tested, and the Activity [1] was 179 ng/mL, the “inhibition (INH)” value (Rattus norvegicus [10]) was 20% and the Activity [2] was 17 ng/mL. The Activity [3] was “inactive”, the Activity [4] was 12 ng/mL and the Activity [5] was 280 ng/mL. For the same compound, the Activity [6] was 1380 ng/mL, the Activity [7] was 46 ng/mL and the “inhibition (INH)” value (Rattus norvegicus [8]) was 100%. The Activity [9] was “inactive”.

Work on `CC(C)C[C@H](NC(=O)[C@@H](Cc1ccccc1)NC(=O)[C@H](Cc1ccc(O)cc1)NC(=O)[C@H](CO)NC(=O)[C@@H](NC(=O)[C@@H](Cc1ccccc1)NC(=O)[C@@H]1CCC(=O)N1)[C@@H](C)O)C(=O)N[C@@H](CCCNC(=N)N)C(=O)N1CCC[C@H]1C(=O)NCC(N)=O` yielded an Activity [1] of 379 ng/mL, an Activity [11] of 751 ng/mL and an Activity [2] of 97 ng/mL. The Activity [3] was “inactive”, the Activity [4] was 16 ng/mL and the Activity [5] was 2450 ng/mL. For the same compound, the Activity [6] was 5470 ng/mL, the Activity [12] was 18 ng/mL and the Activity [7] was 159 ng/mL. For the same compound, the “inhibition (INH)” value (Rattus norvegicus [8]) was 0% and the Activity [9] was “inactive”.

`CC[C@H](C)[C@H](NC(=O)[C@@H](Cc1ccccc1)NC(=O)[C@@H]1CCC(=O)N1)C(=O)N[C@@H](CO)C(=O)N[C@@H](Cc1ccc(O)cc1)C(=O)N[C@H](Cc1c[nH]c2ccccc12)C(=O)N[C@@H](CC(C)C)C(=O)N[C@@H](CCCNC(=N)N)C(=O)N1CCC[C@H]1C(=O)NCC(N)=O` was tested, and the Activity [1] was 645 ng/mL, the Activity [2] was 21 ng/mL and the Activity [3] was “inactive”. It also gave an Activity [4] of 68 ng/mL, an Activity [5] of -348 ng/mL and an Activity [6] of 2310 ng/mL. For the same compound, the Activity [7] was 143 ng/mL, the “inhibition (INH)” value (Rattus norvegicus [8]) was 0% and the Activity [9] was “inactive”.

For `CSCC[C@H](NC(=O)[C@@H](Cc1ccccc1)NC(=O)[C@@H]1CCC(=O)N1)C(=O)N[C@@H](CO)C(=O)N[C@@H](Cc1ccc(O)cc1)C(=O)N[C@H](Cc1c[nH]c2ccccc12)C(=O)N[C@@H](CC(C)C)C(=O)N[C@@H](CCCNC(=N)N)C(=O)N1CCC[C@H]1C(=O)NCC(N)=O`, the Activity [1] was -672 ng/mL, the Activity [2] was 52 ng/mL and the Activity [3] was “inactive”. For the same compound, the Activity [4] was 10 ng/mL, the Activity [5] was -291 ng/mL and the Activity [6] was 3270 ng/mL. For the same compound, the Activity [7] was 77 ng/mL, the “inhibition (INH)” value (Rattus norvegicus [8]) was 20% and the Activity [9] was “inactive”.

Work on `CC(C)C[C@H](NC(=O)[C@@H](Cc1ccccc1)NC(=O)[C@H](Cc1ccc(O)cc1)NC(=O)[C@H](CO)NC(=O)[C@H](CCCNC(=N)N)NC(=O)[C@@H](Cc1ccccc1)NC(=O)[C@@H]1CCC(=O)N1)C(=O)N[C@@H](CCCNC(=N)N)C(=O)N1CCC[C@H]1C(=O)NCC(N)=O` yielded an Activity [1] of -133 ng/mL, an Activity [11] of 380 ng/mL and an Activity [2] of 51 ng/mL. For the same compound, the Activity [3] was “inactive”, the Activity [4] was 18 ng/mL and the Activity [5] was 1390 ng/mL. It also gave an Activity [6] of 5390 ng/mL, an Activity [12] of 34 ng/mL and an Activity [7] of 276 ng/mL. For the same compound, the “inhibition (INH)” value (Rattus norvegicus [8]) was 40% and the Activity [9] was “inactive”.

With `CC(C)C[C@H](NC(=O)[C@@H](Cc1c[nH]c2ccccc12)NC(=O)[C@H](Cc1ccc(O)cc1)NC(=O)[C@H](CO)NC(=O)[C@@H](NC(=O)[C@@H](Cc1ccccc1)NC(=O)[C@@H]1CCC(=O)N1)C(C)C)C(=O)N[C@@H](CCCNC(=N)N)C(=O)N1CCC[C@H]1C(=O)NCC(N)=O` the Activity [1] was 110 ng/mL, the “inhibition (INH)” value (Rattus norvegicus [13]) was 60% and the Activity [2] was -32 ng/mL. For the same compound, the Activity [3] was “inactive”, the Activity [4] was 7 ng/mL and the Activity [5] was -1140 ng/mL. The Activity [6] was 3010 ng/mL, the Activity [7] was 44 ng/mL and the “inhibition (INH)” value (Rattus norvegicus [8]) was 16%. The Activity [9] was “inactive”.

`CC(C)C[C@H](NC(=O)[C@@H](Cc1ccccc1)NC(=O)[C@H](Cc1ccc(O)cc1)NC(=O)[C@H](CO)NC(=O)CN(C)C(=O)[C@@H](Cc1ccccc1)NC(=O)[C@@H]1CCC(=O)N1)C(=O)N[C@@H](CCCNC(=N)N)C(=O)N1CCC[C@H]1C(=O)NCC(N)=O` was tested, and the Activity [1] was 321 ng/mL, the Activity [11] was 518 ng/mL and the Activity [2] was 127 ng/mL. The Activity [3] was “inactive”, the Activity [4] was 13 ng/mL and the Activity [5] was 3450 ng/mL. The Activity [6] was 4590 ng/mL, the Activity [12] was 22 ng/mL and the Activity [7] was 339 ng/mL. For the same compound, the “inhibition (INH)” value (Rattus norvegicus [8]) was 50% and the Activity [9] was “inactive”.
